# In the library only some 1.8% were active in any assay of this set; here they are far more common.
# Jurkat NFkB inh = inhibitors of the PMA/ionomycin-induced NF-kB reporter in Jurkat cells. PMA/ionomycin-induced NF-kB luciferase reporter, luminescence. inhibition, % at 4 µM. 330,000 compounds, 0.53% hits; in the data active means inhibition above about 50%
# Hep lipid drop = hepatic lipid droplet formation modulation | AID 1656 | AML12 mouse hepatocytes, oleate lipid droplets, BODIPY imaging | inhibition, % at 6.5 µM | 240,000 compounds, 0.4% hits;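 active means lipid droplet intensity inhibited by at least 50%, with more than 500 cells counted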
#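 Assay system: AML12 mouse liver cells | Compound: 6.5 µM single-point dosing | Schedule: Overnight exposure | Technique: Fluorescence imaging, 20x objective, two fields per well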
# Gli-Sufu antag = antagonists of Gli-Sufu signaling; inhibition, % at 5 µM; Sufu-KO-LIGHT fibroblasts, Gli luciferase reporter luminescence; 340,000 compounds, 0.74% hits; AID 588413;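 active means inhibition above about 55%, limit read from the data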;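 further: 0% = DMSO-treated cells and 100% = wells with medium but no cells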
# hiPSC survival = enhancers of human iPSC single-cell survival. hiPSC single-cell survival, ATPlite luminescence; 100% = ROCK inhibitor wells, 0% = DMSO. survival enhancement, % at 20 µM. 360,000 compounds, 0.044% hits; in the data active means survival enhancement above about 18%;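 further: cells exposed to compounds for 16 hours before the ATP read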
# 697 NFkB inh = inhibitors of the PMA/ionomycin-induced NF-kB reporter in 697 B cells. 697 B-cell NF-kB luciferase reporter, 16 h. inhibition, % at 4 µM. 330,000 compounds, 0.33% hits; in the data active means inhibition above about 35%
# H9c2 TAG inh = reduces triacylglycerol accumulation in H9c2 cells; Nile Red lipid (TAG) fluorescence; cells loaded with 200 µM oleic acid; inhibition, % at 12.5 µM; 230,000 compounds, 0.66% hits; AID 651582;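 active means pattern-corrected inhibition of lipid staining of at least 50% with the nuclear-stain viability signal not falling by more than 50%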;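 further: 0% = DMSO wells and 100% = triacsin C control wells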
# 697 NFkB conf = lowers PMA/ionomycin-induced NF-kB signal in 697 B cells; shares compounds with 697 NFkB inh; 697 B-cell NF-kB luciferase, 16 h; inhibition, % at 4 µM; 2,000 compounds, 35% hits; AID 449746; in the data active means inhibition mostly above about 28%, no sharp cut-off; inactive means mostly below about 22%
# Starred values were filed as active, the others as inactive; i = inactive; . = not tested or not shown.
SMILES,Jurkat NFkB inh,Hep lipid drop,Gli-Sufu antag,hiPSC survival,697 NFkB inh,H9c2 TAG inh,697 NFkB conf
Cc1cc(NC(=O)NN2CCOCC2)nn1-c1c(Cl)cccc1Cl,-14.4,13.9,-12.3,2.6,-0.5,-4.5,.
CCN(CC(N)=O)S(=O)(=O)c1ccc(F)cc1,-0.6,-3.9,-5.2,-0.2,41.6*,-6.9,-7.1
O=C1CN(C(=O)c2ccccc2)c2ccccc2N1,8.7,-2.9,7.0,0.9,16.2,-5.6,.
O=C(NC(Cc1c[nH]c2ccccc12)C(=O)Nc1ccc(OC(F)(F)F)cc1)c1cccs1 (stereo not drawn),-64.7,-13.1,7.8,-2.3,i,.,8.4
CNC(=O)c1cc(Oc2ccc(NC(=O)Nc3ccc(Cl)c(C(F)(F)F)c3)cc2)ccn1,28.7,.,-2.1,2.2,62.5*,-8.0,59.5*
COc1ccc(/C=C2/SC(=S)N(CCC(=O)O)C2=O)cc1,45.3,.,27.4,7.2,74.3*,.,75.2*
Cc1ccc(CNC(=O)CSc2nc(=O)n3ccccc3n2)cc1,-15.3,.,-10.2,0.6,7.4,-3.5,.
CCOC(=O)C1=C[C@@H](C(C)(C)C)N(S(=O)(=O)c2ccc(C)cc2)[C@H]1c1ccc(OC)cc1,.,.,.,1.1,.,.,.
CCC(CO)Nc1ncnc2c1cnn2-c1ccc(OC)cc1 (stereo not drawn),-91.2,.,-107.6,-1.5,-123.8,-3.9,.
Cc1nc2cc(-c3ccccc3)nn2c(C)c1CCC(=O)NCc1ccco1,2.0,.,10.9,-0.7,45.8*,5.5,36.7*
COc1ccc(NC(=O)COC(=O)c2c(NC(C)=O)sc(C)c2C)cc1,.,.,.,3.2,.,-23.8,.
O=C(C[C@H]1C[C@H](C(=O)N2CCOCC2)[C@@]2(CCC3CCCC3)c3[nH]c4ccc(Cl)cc4c3CCN2C1=O)NCCN1CCOCC1,.,.,-2.7,-0.4,-0.5,-6.1,.
Cc1ccc(NS(=O)(=O)c2ccc(OCC(=O)NCc3ccccn3)cc2)cc1,-4.5,-6.4,-4.2,2.7,-9.5,-8.9,.
O=C(Cn1cc([N+](=O)[O-])cn1)N1CCN(Cc2ccc3c(c2)OCO3)CC1,8.6,-2.2,-14.2,-0.5,1.4,.,.
COc1ccc(/C=C2\SC(=S)N(CCC(=O)Nc3ccc(C(=O)O)cc3)C2=O)cc1,-18.9,-3.3,32.1,0.3,43.6*,.,59.8*
Cc1ccc(NS(=O)(=O)c2ccc(Br)s2)cc1S(=O)(=O)N1CCOCC1,-8.7,-31.9,3.5,0.3,45.9*,12.8,-7.8
CCCCC(=O)Nc1nc2c(OC)ccc(OC)c2s1,-2.7,.,4.6,-1.4,35.7*,-1.9,27.2
CCOC(=O)C1CCN(C(=O)CCc2c(C)nc3cc(-c4ccccc4)nn3c2C)CC1,23.5,.,29.9,0.3,29.2,-10.7,.
COc1ccc(-c2noc(N3CCC(C(=O)Nc4ccc(OC)c(OC)c4)CC3)n2)cc1,16.6,0.1,-5.8,-1.3,46.7*,1.6,38.0*
CCOc1cc(C2NC(=O)NC(C)=C2C(=O)OCC2CCCCC2)ccc1O (stereo not drawn),5.1,-3.3,-3.9,-0.2,-7.6,1.8,.
O=C1CN2NC(=S)N(c3ccccc3)C2=CN1c1ccc(Cl)cc1,-11.0,5.9,4.3,3.8,2.3,-0.3,.
CS(=O)(=O)c1ccc(C(=O)OCC(=O)N2CCN(CCC3CCCCC3)CC2)cc1[N+](=O)[O-],.,.,.,2.2,.,3.7,.
CCOC(=O)CNC(=O)CSc1nnc(NC(=O)c2ccc(C)cc2)s1,35.1,5.7,14.1,-0.9,42.6*,7.8,33.1*
O=C(Nc1nc2ccc(F)cc2s1)C1=COCCO1,-99.7,.,-73.3,-0.6,-250.0,10.7,-75.5
Cc1cc2ccccn2c1C(=O)c1ccc(NN)c([N+](=O)[O-])c1,19.4,2.7,-0.6,-1.8,45.4*,-14.7,42.1*
SMILES,Jurkat NFkB inh,Hep lipid drop,Gli-Sufu antag,hiPSC survival,697 NFkB inh,H9c2 TAG inh,697 NFkB conf
CCN1C(=O)c2cccc3c(S(=O)(=O)NCc4ccccc4)ccc1c23,-8.6,.,4.0,-0.6,25.0,-14.7,.
O=C(COC(=O)c1cnc(Cl)c(Cl)c1)NC1CC1,2.4,.,-1.3,-1.4,-2.8,10.0,.
COc1ccc(N(C(=O)c2cnccn2)C(C(=O)NC2CCCCC2)c2ccc(Cl)cc2)cc1 (stereo not drawn),-1.3,.,-4.0,-0.8,-2.1,2.7,.
CCN1/C(=C\C=C(C(C)=O)C(C)=O)Sc2ccccc21,0.2,-4.0,11.9,-0.7,8.0,-18.4,.
CCOCCCNc1nc2c(C)cccn2c(=O)c1/C=C1\SC(=S)N(C(C)CC)C1=O (stereo not drawn),5.8,86.3*,-1.3,-0.3,37.2*,i,31.6*
CC1CCCN(C(=O)CSc2nnc3n(C4CCCC4)c(=O)c4ccccc4n23)C1 (stereo not drawn),7.0,25.3,-2.5,-1.7,35.2*,.,-4.7
CCN1C(=O)c2cccc3c(S(=O)(=O)N4CCC(C)CC4)ccc1c23,-19.4,.,35.7,-0.4,41.1*,1.1,46.5*
Cc1nc2cc(-c3ccccc3)nn2c(C)c1CCC(=O)NC(C)c1ccc2c(c1)OCCO2 (stereo not drawn),1.5,-9.6,16.9,-0.1,35.0*,17.7,22.9
CCOc1ccc(NS(=O)(=O)c2cccc(C(=O)N(C)Cc3ccco3)c2)cc1,-10.8,.,13.6,-0.3,-4.3,-6.3,.
COc1ccc(-c2csc3nc(-c4cccnc4)nc(N4CCC(C(N)=O)CC4)c23)cc1OC,15.5,0.8,21.2,0.3,38.9*,.,25.8*
COc1cc(C(=O)COC(=O)c2ccc3c(c2)OCCO3)cc(OC)c1OC,.,.,.,-2.3,.,12.3,.
N=C1C(c2nc3ccccc3s2)=C(O)CN1C1CCCCC1,-123.6,-0.2,-40.6,-1.7,-270.8,.,-88.3
Clc1ccc(-c2nc3n(n2)Cc2ccccc2-3)cc1,-116.2,-4.4,-122.0,-4.0,-374.4,20.3,-301.1
O=C(NC(Cc1c[nH]c2ccccc12)C(=O)Nc1ccc(F)c([N+](=O)[O-])c1)c1cccs1 (stereo not drawn),-44.2,13.0,3.3,-0.9,i,.,-265.0
CC(=O)c1c(O)cc2c3c1OC(C)(C)C1CCC(C)(CC31)O2 (stereo not drawn),.,.,.,8.6,.,-0.1,.
Cc1ccc(C(=O)N2CCN(c3ccc(NC(=O)c4cc(C)cc(C)c4)cc3)CC2)cc1,7.9,-7.6,10.9,-0.3,-36.2,9.1,.
CN=c1scc(C)n1/N=C/c1ccc2c(c1)OCO2,-130.9,1.8,-82.7,-5.7,-272.7,-8.9,-262.2
O=C(Nc1ccc(F)cc1)Nc1ccc2c(c1)CCC2,-108.1,-12.1,-46.4,-0.3,-42.6,-3.6,.
C[C@@H]1CN([C@H](C)CO)C(=O)CCCn2cc(nn2)CO[C@H]1CN(C)C(=O)Nc1cccc(F)c1,.,.,.,1.5,.,-4.2,.
Cc1cc(C)cc(NC(=O)N2CCN(C/C=C/c3ccccc3)CC2)c1,-15.4,-7.8,11.3,-0.3,-22.3,.,.
CCOC(=O)N1CCN(CC(=O)Nc2ccc([N+](=O)[O-])cc2C(=O)Nc2ccccc2F)CC1,41.8,-4.6,5.7,7.9,38.3*,12.5,38.7*

# Screening data (PubChem)
